GI50 data for six compounds are collected here from ChEMBL document CHEMBL4373650, “Synthesis, conformational preferences, and biological activity of conformational analogues of the microtubule-stabilizing agents, (-)-zampanolide and (-)-dactylolide” (Medchemcomm, 2019).

One may read the GI50 as the concentration giving 50% growth inhibition.

Test [1] addresses T1, Tubulin (Homo sapiens) (UniProt P68371+Q9H4B7+P0DPH7+P68366+Q13509+Q71U36+P04350+Q3ZCM7+P07437+P68363+Q9BQE3+Q6PEY2+Q13885+Q9BVA1+Q9BUF5). Description: Induction of microtubule stabilization in human PC3 cells assessed as inhibition of cell growth incubated for 72 hrs by Celltiter reagent-based assay. In short, it runs like this: (§1)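 Cells kept in DMEM with 10% fetal bovine serum. Exposed to serial dilutions of each compound for 3 days, then growth read with CellTiter reagent and GI50 determined. Each compound first run as a 10-dose dilution series, then as narrower replicate 6-dose series, each a separate experiment.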

Test [2] addresses T1, Tubulin (Homo sapiens). The experiment in a line: Induction of microtubule stabilization in human A549 cells assessed as inhibition of cell growth incubated for 72 hrs by Celltiter reagent-based assay. In short, it runs like this:
as §1

Test [3] deals with T1, Tubulin (Homo sapiens). Description: Induction of microtubule stabilization in human 1A9 cells assessed as inhibition of cell growth incubated for 72 hrs by Celltiter reagent-based assay. In outline: as §1

With `C=C1C[C@@H]2C/C=C/C(=O)C/C(C)=C\C=C\C(=O)O[C@H](C=O)C/C(C)=C/[C@H](C1)O2`, the figures for the GI50 in test [1], in test [2] and in test [3] were 0.46 µM, 0.95 µM and 0.62 µM, respectively.
Take `CC(=O)O[C@H]1C(=O)[C@@]2(C)[C@H]([C@H](OC(=O)c3ccccc3)[C@]3(O)C[C@H](OC(=O)[C@H](O)[C@@H](NC(=O)c4ccccc4)c4ccccc4)C(C)=C1C3(C)C)[C@]1(OC(C)=O)CO[C@@H]1C[C@@H]2O`: the 50% growth inhibitory concentration (GI50) in test [1] stood at 0.0046 µM; in test [2] it was 0.006 µM; in test [3], 0.0052 µM.
Consider `C=C1C[C@@H]2C/C=C/C(=O)C/C(C)=C\C=C\C(=O)O[C@H]([C@H](O)NC(=O)/C=C\C=C\C)C/C(C)=C/[C@H](C1)O2`, for which the GI50 was determined as 0.0032 µM in test [1], 0.0052 µM in test [2] and 0.0021 µM in test [3].
Turning to `C/C1=C/C=C/C(=O)O[C@H](C=O)C/C=C/[C@@H]2CCC[C@H](C/C=C/C(=O)C1)O2`, the GI50 in test [1], in test [2] and in test [3] was over 30 µM in each case.
Consider `C/C=C/C=C\C(=O)NC(O)[C@@H]1C/C=C/[C@@H]2CCC[C@H](C/C=C/C(=O)C/C(C)=C\C=C\C(=O)O1)O2` (stereo partly drawn), for which the GI50 in test [1] was found to be 0.056 µM; in test [2], 0.18 µM; in test [3], 0.12 µM.
As to `C/C1=C/C=C/C(=O)O[C@H](CO)C/C=C/[C@@H]2CCC[C@H](C/C=C/C(=O)C1)O2`, the GI50 in test [1], in test [2] and in test [3] was over 30 µM in each case.
